Series [1] can be described thus: Distribution coefficient, log D of the compound at pH 7.4. The class given is physicochemical. To be noted: octanol/water. Summed up:
(§1)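 Log D values were obtained by calculation, not by experimental partitioning.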

Series [2] is described as follows: Distribution coefficient, log D of the compound at pH 1.5. The class given is physicochemical. To be noted: octanol/water. Summed up: as §1
For series [3], the system named is PBMC. Briefly: Inhibition of osteoclastogenesis in human osteoclasts obtained from PBMC assessed as formation of TRAPC positive multinucleated cells at 10^-5 M after 7 days. In kind it is functional, cell-based. An outline of the steps:
(§2)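 Human PBMC from buffy coats (Ficoll), adherent monocytes at 3 × 10^6 cells/cm2 differentiated in DMEM/10% FBS with 25% SH-SY5Y conditioned supernatant, compound (10^-5, 10^-7, 10^-9 M) added with differentiation medium for 7 days. TRACP-positive multinucleated cells counted after fixation and TRACP staining; untreated differentiated cultures = 100%. Duplicates; 4 cultures from two donors.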

Series [4] has as its system Osteoclast. Briefly: Induction of apoptosis in human multinucleated osteoclasts obtained from PBMC assessed as formation of apoptotic nuclear bodies at 10^-5 M after 7 days by Hoechst 33258 staining. In kind it is functional, cell-based. Summed up:
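PBMC-derived osteoclasts (7 days in SH-SY5Y-conditioned differentiation medium) then exposed to compound (10^-5, 10^-7, 10^-9 M) for a further 7 days. Fixed, stained with phalloidin-TRITC (F-actin rings) and Hoechst 33258; multinucleated cells with apoptotic nuclear bodies counted over whole well at 40×, as % of multinucleated TRACP-positive cells. 4 cultures, two donors.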

Series [5] concerns Hydroxyapatite. Description: Binding affinity to hydroxyapatite assessed as unadsorbed compound level at 20 mg after 3 hrs using 2.5 mg/ml of hydroxyapatite by NMR analysis relative to control. Summed up:
(§3)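 Bisphosphonate salt dissolved in bidistilled water, pH adjusted to 7.4, and magnetically stirred at 25 °C for the hydroxyapatite adsorption test.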

The subject of series [6] is Hydroxyapatite. Briefly: Binding affinity to hydroxyapatite assessed as unadsorbed compound level at 20 mg after 24 hrs using 2.5 mg/ml of hydroxyapatite by NMR analysis relative to control. Summed up: as §3
Series [7] deals with Hydroxyapatite. Description: Binding affinity to hydroxyapatite assessed as unadsorbed compound level at 20 mg after 48 hrs using 5 mg/ml of hydroxyapatite by NMR analysis relative to control. Summed up: as §3
The test system of series [8] is Hydroxyapatite. Description: Binding affinity to hydroxyapatite assessed as unadsorbed compound level at 20 mg after 72 hrs using 7.5 mg/ml of hydroxyapatite by NMR analysis relative to control. An outline of the steps:
as §3

For series [9], the system named is Hydroxyapatite. Briefly: Binding affinity to hydroxyapatite assessed as unadsorbed compound level at 20 mg after 96 hrs using 10 mg/ml of hydroxyapatite by NMR analysis relative to control. An outline of the steps: as §3
Series [10] deals with L929. Briefly: Cytotoxicity against mouse L929 cells assessed as cell viability after 72 hrs by neutral-red uptake assay. In kind it is cell-based. Conditions: l929, 72 h. Summed up:
(§4)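 L929 mouse fibroblasts in MEM/10% FCS, 0.8 × 10^3 cells/well, adhered 24 h, then exposed to serial dilutions (10^-4 to 10^-10 M; 10^-2 M PBS pH 7.4 stocks) for 72 h. Neutral red 2 h at 37 °C, extracted with ethanol/acetic acid, OD 540 nm, blank-subtracted; ratio to medium-only control. Triplicate wells, 9 experiments.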

The test system of series [11] is PBMC. Briefly: Inhibition of osteoclastogenesis in human osteoclasts obtained from PBMC assessed as formation of TRAPC positive multinucleated cells at 10^-5 to 10^-9 M after 7 days. In kind it is functional, cell-based. An outline of the steps:
as §2

Series [12] can be described thus: Solubility of the compound in L929 cell culture medium. The class given is physicochemical.
The test system of series [13] is L929. Briefly: Cytotoxicity against mouse L929 cells assessed as cell viability at 10^-4 to 10^-5 M after 72 hrs by neutral-red uptake assay relative to neridronate. In kind it is cell-based. To be noted: l929, 72 h. An outline of the steps: as §4
The test system of series [14] is Hydroxyapatite. Briefly: Binding affinity to hydroxyapatite assessed as unadsorbed compound level at 40 mg after 3 hrs using 2.5 mg/ml of hydroxyapatite by NMR analysis relative to control. Summed up: (§5)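 Compound (about 40 mg) dissolved in 10 mL bidistilled water, pH adjusted to 7.4, stirred at 25 °C in a capped vial with hydroxyapatite; remaining unadsorbed compound in solution followed over time by NMR signal relative to starting signal.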

Series [15] deals with Hydroxyapatite. Briefly: Binding affinity to hydroxyapatite assessed as unadsorbed compound level at 40 mg after 24 hrs using 2.5 mg/ml of hydroxyapatite by NMR analysis relative to control. Summed up: as §5
Series [16] concerns Hydroxyapatite. Description: Binding affinity to hydroxyapatite assessed as unadsorbed compound level at 40 mg after 48 hrs using 5 mg/ml of hydroxyapatite by NMR analysis relative to control. An outline of the steps: as §5
Series [17] deals with Hydroxyapatite. Briefly: Binding affinity to hydroxyapatite assessed as unadsorbed compound level at 40 mg after 72 hrs using 7.5 mg/ml of hydroxyapatite by NMR analysis relative to control. An outline of the steps: as §5
Series [18] relates to Hydroxyapatite. Description: Binding affinity to hydroxyapatite assessed as unadsorbed compound level at 40 mg after 96 hrs using 10 mg/ml of hydroxyapatite by NMR analysis relative to control. Summed up: as §5

This is an account of results in ChEMBL document CHEMBL2021915, “Synthesis, characterization and biological activity of hydroxyl-bisphosphonic analogs of bile acids” (Eur J Med Chem, 2012).

The source made the active and inactive calls. The calls are words filed in the database; no cut-off is given here.

Regarding `C[C@H](CCC(O)(P(=O)(O)O)P(=O)(O)O)[C@H]1CC[C@H]2[C@@H]3[C@H](O)C[C@@H]4C[C@H](O)CC[C@]4(C)[C@H]3CC[C@]12C` [listing 1 of 2 here], the logD in [1] (read-out: logD) is -3.34; in series [2], 0.44.

For the compound `C[C@H](CCC(=O)O)[C@H]1CC[C@H]2[C@@H]3[C@H](O)C[C@@H]4C[C@H](O)CC[C@]4(C)[C@H]3CC[C@]12C`, the inhibition result in series [3] is “Active”. Moreover, in series [4], the outcome was Active.

Consider `C[C@H](CCC(O)(P(=O)(O)O)P(=O)(O)O)[C@H]1CC[C@H]2[C@@H]3[C@H](O)C[C@@H]4C[C@H](O)CC[C@]4(C)[C@H]3C[C@H](O)[C@]12C`, for which the logD in series [1] is -4.53; in series [2], -0.76.

On to `NCCCCCC(O)(P(=O)(O)O)P(=O)(O)O` [NERIDRONIC ACID], for which the Activity in series [5] was 98%; in series [6], 96%; in [7] it was 85%; in series [8], 82%; in series [9], 67%; in series [10] it was “Dose-dependent effect”. The inhibition result in series [11] is “Active”. Besides, in [4], the result was Active.

On to `C[C@H](CCC(O)(P(=O)([O-])O)P(=O)([O-])O)[C@H]1CC[C@H]2[C@@H]3[C@H](O)C[C@@H]4C[C@H](O)CC[C@]4(C)[C@H]3C[C@H](O)[C@]12C.[Na+].[Na+]`, for which the solubility result in [12] is listed as “Insoluble”.

In the case of `C[C@H](CCC(O)(P(=O)([O-])O)P(=O)([O-])O)[C@H]1CC[C@H]2[C@@H]3[C@H](O)C[C@@H]4C[C@H](O)CC[C@]4(C)[C@H]3CC[C@]12C.[Na+].[Na+]`, the Activity entry in [10] is listed as “Dose-dependent effect”; in [13] it was “Non-toxic”.

Regarding `C[C@H](CCC(O)(P(=O)([O-])O)P(=O)([O-])O)[C@H]1CC[C@H]2[C@@H]3[C@@H](O)C[C@@H]4C[C@H](O)CC[C@]4(C)[C@H]3CC[C@]12C.[Na+].[Na+]`, the solubility result in series [12] was “Insoluble”.

Consider `O=P(O)(O)C(Cl)(Cl)P(=O)(O)O` [CLODRONIC ACID], for which the Activity stood at 100% in series [5]; 100% in [6]; 100% in series [7]; 96% in series [8]; 93% in series [9]. In addition, the figures for the log distribution coefficient (logD) in series [1] and in [2] were -5.04 and -1.32, respectively.

In the case of `C[C@H](CCC(O)(P(=O)(O)O)P(=O)(O)O)[C@H]1CC[C@H]2[C@@H]3[C@H](O)C[C@@H]4C[C@H](O)CC[C@]4(C)[C@H]3CC[C@]12C` [listing 2 of 2 here], the Activity in series [14] was 91%; in [15], 64%; in [16] it was 32%; in series [17], 12%; in series [18], 3%. Besides, the inhibition result in [11] is “Active”. For the same compound, the outcome in series [4] was Active.

Turning to `C[C@H](CCC(O)(P(=O)(O)O)P(=O)(O)O)[C@H]1CC[C@H]2[C@@H]3[C@@H](O)C[C@@H]4C[C@H](O)CC[C@]4(C)[C@H]3CC[C@]12C`, the logD in series [1] (read-out: logD) was -3.34; in series [2] it was 0.44.
